Values after ≈ are worked out from the molar mass of the structure shown.
What was measured:
[1] = biological target: MAO-A (Amine oxidase [flavin-containing] A) (Homo sapiens, UniProt P21397); experiment: Inhibition of MAO-A (unknown origin) at 10 uM relative to control
[2] = biological target: Beta-2 adrenergic receptor (Homo sapiens) (UniProt P07550); experiment: Inhibition of human beta 2 receptor at 10 uM relative to control
[3] = biological target: 72 kDa type IV collagenase (Homo sapiens) (UniProt P08253); experiment: Inhibition of human MMP-2 at 10 uM relative to control
Motilin receptor = Motilin receptor (Homo sapiens, UniProt O43193); experiment: Inhibition of human motilin receptor at 10 uM relative to control
Homo sapiens [4] = species on record: Homo sapiens; experiment: Inhibition of human TNF-alpha at 10 uM relative to control
[5] = Inhibition of SETD7 D256A mutant (unknown origin) using biotinylated H3 (1-25) peptide as substrate incubated for 1 hrs in presence of 3H-SAM by radioactivity based assay; set-up: species or system Homo sapiens
Method in brief: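 Scintillation proximity assay on recombinant E. coli-expressed human SETD7(1–366) mutant forms. Read-out was incorporation of the ³H-methyl group from ³H-SAM into histone H3(1–25) peptide, with 2 µM SAM, 2 µM H3(1–25) and 2 nM enzyme. IC50 is given as the mean ± SD of triplicate runs.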

MCF7 = experiment: Cytotoxicity against human MCF7 cells assessed as reduction in cell viability at <50 uM by alamar blue assay; type: toxicity, cell-based; details: mcf7, 50 µM
Homo sapiens [6] = species on record: Homo sapiens; experiment: Inhibition of human NOP(ORL1) at 10 uM relative to control
[7] = biological target: Somatostatin receptor type 1 (Homo sapiens) (UniProt P30872); experiment: Inhibition of human sst1 at 10 uM relative to control
Sequence of Somatostatin receptor type 1 (Homo sapiens) (P30872 whole entry): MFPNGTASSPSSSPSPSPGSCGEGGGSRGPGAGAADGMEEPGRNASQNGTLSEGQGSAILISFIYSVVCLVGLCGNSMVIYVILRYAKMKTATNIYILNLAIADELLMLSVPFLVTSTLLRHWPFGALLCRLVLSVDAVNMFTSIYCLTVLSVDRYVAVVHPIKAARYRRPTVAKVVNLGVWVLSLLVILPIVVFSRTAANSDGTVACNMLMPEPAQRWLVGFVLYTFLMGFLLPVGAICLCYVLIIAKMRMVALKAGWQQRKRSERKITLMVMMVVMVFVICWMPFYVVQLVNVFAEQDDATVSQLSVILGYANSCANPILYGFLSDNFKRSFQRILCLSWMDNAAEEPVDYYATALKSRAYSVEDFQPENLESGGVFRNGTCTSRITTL

[8] = biological target: Alpha-2A adrenergic receptor (Homo sapiens) (UniProt P08913); experiment: Inhibition of human alpha 2A receptor at 10 uM relative to control
Sequence of Alpha-2A adrenergic receptor (Homo sapiens) (P08913 whole entry): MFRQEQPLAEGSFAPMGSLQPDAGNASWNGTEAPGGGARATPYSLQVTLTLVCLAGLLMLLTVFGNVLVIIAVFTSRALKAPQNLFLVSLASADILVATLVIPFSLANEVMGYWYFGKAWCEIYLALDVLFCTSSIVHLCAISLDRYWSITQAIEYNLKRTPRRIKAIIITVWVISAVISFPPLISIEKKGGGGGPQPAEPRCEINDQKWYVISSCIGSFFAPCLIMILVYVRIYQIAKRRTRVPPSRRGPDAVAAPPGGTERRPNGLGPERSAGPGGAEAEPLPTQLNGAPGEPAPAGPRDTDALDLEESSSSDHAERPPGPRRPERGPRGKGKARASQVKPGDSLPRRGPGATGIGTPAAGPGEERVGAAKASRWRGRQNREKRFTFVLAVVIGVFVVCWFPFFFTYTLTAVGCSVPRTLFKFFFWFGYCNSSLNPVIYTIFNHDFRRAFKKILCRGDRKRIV

[9] = biological target: Adenosine receptor A2a (Homo sapiens) (UniProt P29274); experiment: Inhibition of human A2A receptor at 10 uM relative to control
[10] = biological target: Prostaglandin E2 receptor EP2 subtype (Homo sapiens) (UniProt P43116); experiment: Inhibition of human EP2 receptor at 10 uM relative to control
Homo sapiens [11] = species on record: Homo sapiens; experiment: Inhibition of Ca2+ channel L, diltiazem site(unknown origin) at 10 uM relative to control
[12] = biological target: Sodium-dependent dopamine transporter (Homo sapiens) (UniProt Q01959); experiment: Inhibition of human dopamine transporter at 10 uM relative to control
Sequence of Sodium-dependent dopamine transporter (Homo sapiens) (Q01959 whole entry): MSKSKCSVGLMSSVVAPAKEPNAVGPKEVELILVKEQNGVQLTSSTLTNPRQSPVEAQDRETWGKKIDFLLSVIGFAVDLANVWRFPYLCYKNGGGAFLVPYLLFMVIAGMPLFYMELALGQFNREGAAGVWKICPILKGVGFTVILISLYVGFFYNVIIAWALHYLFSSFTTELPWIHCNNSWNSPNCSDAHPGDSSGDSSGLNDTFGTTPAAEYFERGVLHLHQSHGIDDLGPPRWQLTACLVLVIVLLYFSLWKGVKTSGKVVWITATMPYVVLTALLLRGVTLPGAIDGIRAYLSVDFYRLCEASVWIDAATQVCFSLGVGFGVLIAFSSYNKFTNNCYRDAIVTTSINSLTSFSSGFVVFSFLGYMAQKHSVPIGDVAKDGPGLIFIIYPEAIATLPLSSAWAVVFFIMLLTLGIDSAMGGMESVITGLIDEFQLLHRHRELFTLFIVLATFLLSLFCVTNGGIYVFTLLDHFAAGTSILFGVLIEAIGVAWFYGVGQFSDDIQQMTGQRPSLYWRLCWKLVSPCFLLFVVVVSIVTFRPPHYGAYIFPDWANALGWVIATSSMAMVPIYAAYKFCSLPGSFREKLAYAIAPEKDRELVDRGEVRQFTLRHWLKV

[13] = biological target: Alpha-2B adrenergic receptor (Homo sapiens, UniProt P18089); experiment: Inhibition of human alpha 2B receptor
Sequence of Alpha-2B adrenergic receptor (P18089 whole entry): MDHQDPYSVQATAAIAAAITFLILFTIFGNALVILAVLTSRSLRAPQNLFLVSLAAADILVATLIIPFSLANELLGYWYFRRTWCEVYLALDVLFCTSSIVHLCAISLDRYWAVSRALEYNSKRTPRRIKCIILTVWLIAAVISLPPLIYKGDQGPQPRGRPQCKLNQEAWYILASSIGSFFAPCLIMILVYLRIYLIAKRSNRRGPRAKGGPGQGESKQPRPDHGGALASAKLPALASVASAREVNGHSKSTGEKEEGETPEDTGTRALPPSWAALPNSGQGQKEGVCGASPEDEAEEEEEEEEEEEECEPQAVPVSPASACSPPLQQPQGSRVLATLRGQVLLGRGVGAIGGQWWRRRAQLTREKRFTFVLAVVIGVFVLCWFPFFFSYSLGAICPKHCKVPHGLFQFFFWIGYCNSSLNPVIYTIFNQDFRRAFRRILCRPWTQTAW

[14] = biological target: 5-hydroxytryptamine receptor 1D (Homo sapiens) (UniProt P28221); experiment: Inhibition of 5-HT1D receptor (unknown origin) at 10 uM relative to control
[15] = biological target: Cysteinyl leukotriene receptor 1 (Homo sapiens) (UniProt Q9Y271); experiment: Inhibition of human CysLT1 at 10 uM relative to control
Homo sapiens [16] = species on record: Homo sapiens; experiment: Inhibition of Na+ channel site 2 (unknown origin) at 10 uM relative to control
[17] = biological target: T1, Histone-lysine N-methyltransferase SETD7 (Homo sapiens, UniProt Q8WTS6); experiment: Binding affinity to biotinylated SETD7 (unknown origin) assessed as dissociation constant in presence of SAM in flow and wash buffer by SPR analysis
T1 sequence (Q8WTS6 whole entry): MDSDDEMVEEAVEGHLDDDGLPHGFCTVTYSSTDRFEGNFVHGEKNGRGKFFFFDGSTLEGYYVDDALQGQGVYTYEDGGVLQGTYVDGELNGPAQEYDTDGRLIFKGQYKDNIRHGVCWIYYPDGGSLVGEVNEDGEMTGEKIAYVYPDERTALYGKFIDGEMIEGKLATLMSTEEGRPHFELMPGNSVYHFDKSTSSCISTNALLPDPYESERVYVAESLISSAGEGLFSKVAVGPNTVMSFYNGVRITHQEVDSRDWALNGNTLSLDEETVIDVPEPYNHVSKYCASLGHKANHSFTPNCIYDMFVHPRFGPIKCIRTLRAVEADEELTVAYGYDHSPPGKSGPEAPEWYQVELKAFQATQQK

Homo sapiens [18] = species on record: Homo sapiens; experiment: Inhibition of central BZD receptor (unknown origin) at 10 uM relative to control
[19] = biological target: Cannabinoid receptor 1 (Homo sapiens) (UniProt P21554); experiment: Inhibition of human CB1 receptor at 10 uM relative to control
Sequence of Cannabinoid receptor 1 (Homo sapiens) (P21554 whole entry, the tested form may be a part): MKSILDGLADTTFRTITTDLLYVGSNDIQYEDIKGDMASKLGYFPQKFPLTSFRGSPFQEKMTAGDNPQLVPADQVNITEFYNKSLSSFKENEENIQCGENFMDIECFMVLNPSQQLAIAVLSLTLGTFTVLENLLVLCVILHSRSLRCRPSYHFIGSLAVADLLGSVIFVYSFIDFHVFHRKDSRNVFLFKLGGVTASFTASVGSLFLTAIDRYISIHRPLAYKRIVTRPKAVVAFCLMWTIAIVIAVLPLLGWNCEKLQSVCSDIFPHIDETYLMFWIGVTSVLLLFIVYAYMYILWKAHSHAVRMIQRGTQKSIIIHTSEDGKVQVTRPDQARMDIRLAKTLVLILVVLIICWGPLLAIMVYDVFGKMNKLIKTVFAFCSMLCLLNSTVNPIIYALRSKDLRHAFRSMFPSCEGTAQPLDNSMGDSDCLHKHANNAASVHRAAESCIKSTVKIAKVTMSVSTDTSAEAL

[20] = biological target: T1, Histone-lysine N-methyltransferase SETD7; experiment: Inhibition of wildtype full length human SETD7 (1 to 366 residues) expressed in Escherichia coli BL21 (DE3) V2R-pRARE using biotinylated H3 (1-25) peptide as substrate incubated for 1 hrs in presence of 3H-SAM by radioactivity based assay
[21] = biological target: 5-hydroxytryptamine receptor 1B (Homo sapiens) (UniProt P28222); experiment: Inhibition of 5-HT1B receptor (unknown origin) at 10 uM relative to control
Homo sapiens [22] = species on record: Homo sapiens; experiment: Inhibition of kainate receptor (unknown origin) at 10 uM relative to control
[23] = biological target: Delta-type opioid receptor (Homo sapiens) (UniProt P41143); experiment: Inhibition of human delta 2 opioid receptor at 10 uM relative to control
[24] = biological target: Neprilysin (Homo sapiens) (UniProt P08473); experiment: Inhibition of human neutral endopeptidase at 10 uM relative to control
Sequence of Neprilysin (Homo sapiens) (P08473 whole entry): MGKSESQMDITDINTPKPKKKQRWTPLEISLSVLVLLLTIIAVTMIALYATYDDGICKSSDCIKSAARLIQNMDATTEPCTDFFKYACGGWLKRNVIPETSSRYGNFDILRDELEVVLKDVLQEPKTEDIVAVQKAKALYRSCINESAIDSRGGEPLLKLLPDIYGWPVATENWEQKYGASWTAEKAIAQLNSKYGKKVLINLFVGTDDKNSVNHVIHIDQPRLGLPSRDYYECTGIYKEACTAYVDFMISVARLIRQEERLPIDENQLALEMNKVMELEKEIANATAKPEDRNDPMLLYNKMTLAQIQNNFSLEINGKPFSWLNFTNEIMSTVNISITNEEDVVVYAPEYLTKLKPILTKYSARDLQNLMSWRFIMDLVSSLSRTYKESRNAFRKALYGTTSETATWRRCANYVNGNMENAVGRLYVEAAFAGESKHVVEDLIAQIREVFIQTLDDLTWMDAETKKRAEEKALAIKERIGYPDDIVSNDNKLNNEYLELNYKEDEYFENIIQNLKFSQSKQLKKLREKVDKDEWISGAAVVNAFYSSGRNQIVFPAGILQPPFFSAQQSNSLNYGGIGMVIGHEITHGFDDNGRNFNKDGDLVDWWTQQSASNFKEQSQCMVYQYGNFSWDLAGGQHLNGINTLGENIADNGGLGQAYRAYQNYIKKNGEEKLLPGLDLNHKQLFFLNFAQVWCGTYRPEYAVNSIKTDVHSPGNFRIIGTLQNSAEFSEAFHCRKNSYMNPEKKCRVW

[25] = biological target: Melanocortin receptor 3 (Homo sapiens) (UniProt P41968); experiment: Inhibition of human MC3 receptor at 10 uM relative to control
[26] = biological target: Tyrosine-protein kinase ABL1 (Homo sapiens) (UniProt P00519); experiment: Inhibition of human Abl kinase at 10 uM relative to control
[27] = biological target: cGMP-dependent 3',5'-cyclic phosphodiesterase (Homo sapiens) (UniProt O00408); experiment: Inhibition of human PDE2A1 at 10 uM relative to control
[28] = biological target: Histamine H3 receptor (Homo sapiens) (UniProt Q9Y5N1); experiment: Inhibition of human H3 receptor at 10 uM relative to control
Sequence of Histamine H3 receptor (Homo sapiens) (Q9Y5N1 whole entry): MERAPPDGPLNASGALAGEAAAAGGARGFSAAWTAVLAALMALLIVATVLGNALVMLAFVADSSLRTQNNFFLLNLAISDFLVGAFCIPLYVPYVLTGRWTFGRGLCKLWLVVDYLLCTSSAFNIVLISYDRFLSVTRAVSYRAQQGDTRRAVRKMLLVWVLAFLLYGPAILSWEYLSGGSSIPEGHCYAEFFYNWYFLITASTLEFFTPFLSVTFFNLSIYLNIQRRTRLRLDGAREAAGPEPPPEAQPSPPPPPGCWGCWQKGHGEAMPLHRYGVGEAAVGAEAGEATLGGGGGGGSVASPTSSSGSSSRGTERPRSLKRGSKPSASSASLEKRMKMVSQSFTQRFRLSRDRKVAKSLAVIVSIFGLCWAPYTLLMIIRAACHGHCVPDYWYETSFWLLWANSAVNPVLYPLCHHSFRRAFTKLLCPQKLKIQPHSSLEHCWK

[29] = biological target: 5-hydroxytryptamine receptor 1A (Homo sapiens) (UniProt P08908); experiment: Inhibition of human 5-HT1A receptor at 10 uM relative to control
Sequence of 5-hydroxytryptamine receptor 1A (Homo sapiens) (P08908 whole entry): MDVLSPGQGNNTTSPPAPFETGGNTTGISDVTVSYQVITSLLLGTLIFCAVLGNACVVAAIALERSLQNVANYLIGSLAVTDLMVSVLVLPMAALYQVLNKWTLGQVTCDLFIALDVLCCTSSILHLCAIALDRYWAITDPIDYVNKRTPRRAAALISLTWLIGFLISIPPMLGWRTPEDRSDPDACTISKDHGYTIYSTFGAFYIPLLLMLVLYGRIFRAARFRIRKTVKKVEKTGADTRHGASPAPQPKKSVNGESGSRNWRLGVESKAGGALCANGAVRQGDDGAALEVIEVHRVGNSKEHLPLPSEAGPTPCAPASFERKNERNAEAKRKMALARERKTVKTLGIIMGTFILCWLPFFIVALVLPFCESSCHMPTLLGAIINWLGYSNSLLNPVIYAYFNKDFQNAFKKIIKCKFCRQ

[30] = Aqueous solubility of compound; type: physicochemical; details: buffer
Homo sapiens [31] = species on record: Homo sapiens; experiment: Inhibition of human CDK2/CycA at 10 uM relative to control
[32] = biological target: Gamma-aminobutyric acid receptor subunit beta-1 (Homo sapiens) (UniProt P18505); experiment: Inhibition of human GABA beta 1b at 10 uM relative to control
Sequence of Gamma-aminobutyric acid receptor subunit beta-1 (Homo sapiens) (P18505 whole entry): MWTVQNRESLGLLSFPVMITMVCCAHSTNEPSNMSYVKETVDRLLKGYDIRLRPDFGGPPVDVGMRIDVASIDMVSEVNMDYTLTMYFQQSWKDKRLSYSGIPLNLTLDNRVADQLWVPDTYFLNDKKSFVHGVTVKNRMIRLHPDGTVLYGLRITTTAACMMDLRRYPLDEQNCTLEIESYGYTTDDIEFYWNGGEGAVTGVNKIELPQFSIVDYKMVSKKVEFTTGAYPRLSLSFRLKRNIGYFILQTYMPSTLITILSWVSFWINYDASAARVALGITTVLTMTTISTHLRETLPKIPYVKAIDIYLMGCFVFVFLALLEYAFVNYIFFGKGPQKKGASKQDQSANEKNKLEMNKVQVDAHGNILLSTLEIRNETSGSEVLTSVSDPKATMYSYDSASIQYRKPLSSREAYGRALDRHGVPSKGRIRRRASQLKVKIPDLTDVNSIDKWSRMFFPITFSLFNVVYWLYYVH

Homo sapiens [33] = species on record: Homo sapiens; experiment: Inhibition of human TR at 10 uM relative to control
[34] = Lipophilicity, logD of compound at pH 7.4; type: physicochemical; details: buffer
[35] = biological target: Endothelin receptor type B (Homo sapiens) (UniProt P24530); experiment: Inhibition of human ETB receptor at 10 uM relative to control
Sequence of Endothelin receptor type B (Homo sapiens) (P24530 whole entry): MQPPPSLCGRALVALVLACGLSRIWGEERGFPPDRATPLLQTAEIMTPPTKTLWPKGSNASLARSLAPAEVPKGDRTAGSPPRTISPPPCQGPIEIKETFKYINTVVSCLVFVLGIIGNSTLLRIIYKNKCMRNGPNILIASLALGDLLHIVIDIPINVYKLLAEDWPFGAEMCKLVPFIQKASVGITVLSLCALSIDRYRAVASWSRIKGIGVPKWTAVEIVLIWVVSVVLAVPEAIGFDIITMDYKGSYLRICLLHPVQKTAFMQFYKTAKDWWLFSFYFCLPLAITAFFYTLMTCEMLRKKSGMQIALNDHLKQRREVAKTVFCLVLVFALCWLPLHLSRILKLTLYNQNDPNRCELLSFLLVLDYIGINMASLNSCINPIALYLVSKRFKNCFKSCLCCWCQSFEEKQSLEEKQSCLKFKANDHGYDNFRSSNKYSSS

[36] = biological target: GABA-A receptor; alpha-1/beta-2/gamma-2 (Homo sapiens) (UniProt P14867+P47870+P18507); experiment: Inhibition of human GABA alpha1/beta2/gamma2 at 10 uM relative to control; type: protein-complex assay

O=C([C@@H](Cc1cccc(C(F)(F)F)c1)NS(=O)(=O)c1cc(F)c2c(c1)CCNC2)N1CCCC1
inhibition at 10 µM [1]: 6% | inhibition [2]: -4% | inhibition [3]: 15% | inhibition (Motilin receptor): 55% | inhibition (Homo sapiens [4]): -4% | IC50 [5]: 1200 nM | Activity (MCF7): Non-Toxic | inhibition (Homo sapiens [6]): 11% | inhibition [7]: 5% | inhibition [8]: 15% | inhibition [9]: 18% | inhibition [10]: -1% | inhibition (Homo sapiens [11]): 52% | inhibition [12]: 2% | IC50 [13]: 1300 nM | inhibition [14]: 10% | inhibition [15]: -1% | inhibition (Homo sapiens [16]): 43% | Kd [17]: 4.2 nM | inhibition (Homo sapiens [18]): 11% | inhibition [19]: 25% | IC50 [20]: 2 nM | inhibition [21]: 7% | inhibition (Homo sapiens [22]): -3% | inhibition [23]: 47% | inhibition [24]: -6% | inhibition [25]: 7% | inhibition [26]: 15% | inhibition [27]: -2% | inhibition [28]: -1% | inhibition [29]: 0% | solubility [30]: 285 µM (≈ 142 µg/mL) | inhibition (Homo sapiens [31]): -1% | inhibition [32]: 5% | inhibition (Homo sapiens [33]): 5% | logD [34]: 2.3 | inhibition [35]: 12% | inhibition [36]: -10%

— ChEMBL document CHEMBL5705898 (Proc Natl Acad Sci U S A, 2014)
